Assay outcomes deposited in PubChem by Broad Institute.
Compounds with a hit are over-represented: about 2.9% of the library has one in this group of screens.
rRNA inh HTS – reduced GFP signal of wild-type E. coli, primary screen, bacterial rRNA inhibitor project, GFP/RFP fluorescence, OD600, single point. GFP signal change (wild-type ribosome), % (no concentration beside the values). 350,000 tested, 1.6% active. E. coli WT GFP vs humanized-ribosome RFP mutants, 24 h; hits give low values; DMSO median 0, no signal -100;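 active means significant combined selectivity score with lowered wild-type GFP, culture density cut under 30%, mutant RFP and density less affected; inactive means any of these conditions unmet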
Cneo AK release – Cryptococcus neoformans cell lysis inducers, primary screen, AK release luminescence, single concentration; C. neoformans lysis, adenylate kinase release luminescence, 4 h; normalised: neutral wells 0, clomiphene wells 100; lysis activity, % at 15 µM; 360,000 tested, 0.2% active;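 active means mean lysis activity across replicates of at least 80%, whatever share of replicates individually reach that level; inactive means mean lysis activity below 80%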
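Assay system: Cryptococcus neoformans yeast cells / Dosing: single-point compound dose / Timing: 4 h at 37 °C static, read 1 h later / Measured by: luminescence of released adenylate kinase using an AK detection reagent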
FGF22 binding – binders of human FGF22 protein, primary screen, FGF22 synaptogenesis inhibitor project, biophysical, thermal shift, single point; activity (Tm shift, normalised), % at 9.99 µM; recombinant FGF22 thermal shift, SYPRO orange fluorescence; percent of sucrose octasulfate shift, DMSO zero; AID 651658, 2012; 340,000 tested, 1.5% active; Fibroblast growth factor 22 (Homo sapiens), Q9HCT0;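 active means mean Tm shift, scaled 0 neutral to 100 positive control, at about 1.3% or above, every replicate too, limit read from the data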
Target sequence (Q9HCT0 whole entry, looked up): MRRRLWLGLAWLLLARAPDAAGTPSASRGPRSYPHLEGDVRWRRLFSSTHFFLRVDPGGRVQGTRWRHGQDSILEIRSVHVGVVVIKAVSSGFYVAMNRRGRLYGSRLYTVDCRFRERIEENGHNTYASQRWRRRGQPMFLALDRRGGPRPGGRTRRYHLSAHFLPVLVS
Vif inh – HIV Vif self-association inhibitors, primary screen, imaging, HEK293T, single point | HEK293T cells, Vif self-association by quenched fluorescence, 24 h | inhibition, % at 7.49 µM | 340,000 tested, 0.35% active | AID 602346, 2012; in the data active means inhibition above about 50%, passing the limit was not always enough
PglD inh – C. jejuni PglD acetyltransferase inhibitors, primary screen, biochemical, DTNB colorimetric, single point; UDP-N-acetylbacillosamine N-acetyltransferase PglD (Campylobacter jejuni); purified PglD enzyme, DTNB colorimetric CoA detection; inhibition, % at 12.5 µM; 360,000 tested, 0.098% active; AID 602405, 2012; in the data active means inhibition above about 16%, passing the limit was not always enough
PGC1a acetyl inh – inhibitors of PGC1a acetylation signal, primary screen, cell-based, U2OS, AlphaScreen, inhibitor mode; inhibition, % at 15.6 µM; AID 651687, 2012; 350,000 tested, 0.17% active; AlphaScreen anti-acetyl-lysine; with virally co-expressed GCN5 acetyltransferase;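 active means every replicate shows inhibition of at least 40%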;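 further: 0% = neutral control wells and 100% = positive control wells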
* marks the source's active call; other numbers are inactive results; / = no result shown; + = active, no number.

SMILES	rRNA inh HTS	Cneo AK release	FGF22 binding	Vif inh	PglD inh	PGC1a acetyl inh
Cc1cccc(NC(=O)c2ncn3c2C(=O)N(C)CC3)c1	-19.1	1.6	43.3*	4.0	2.9	/
C[C@H]1CCCCO[C@@H](CN(C)C(=O)CCCN(C)C)[C@@H](C)CN([C@@H](C)CO)C(=O)c2cc(NC(=O)Cc3ccccc3)ccc2O1	2.9	2.5	-0.2	/	3.9	-4.0
Cc1[nH][nH]c(=O)c1/C=N/N1CCOCC1	-28.6	1.8	42.9*	-10.3	-0.7	/
O=C(Nc1ccccc1F)N1CCCCN2[C@H](CO)[C@@H](c3ccc(C4=CCCCC4)cc3)[C@H]2C1	/	4.6	0.5	/	6.3	-33.2
COc1cc2c(cc1OC)C(CSc1ccccc1C(=O)O)=NC(C)(C)C2	-13.1	/	0.1	1.4	/	/
CCN1CCN(CC(O)COCc2cc(OC)c(OC)c(OC)c2)CC1 (configuration not stated)	-1.2	/	-0.1	14.6	/	/
CCNC(=O)C[C@@H]1CC[C@@H]2[C@H](COC[C@H](O)CN2C(=O)Nc2c(C)noc2C)O1	5.8	-5.8	0.0	/	0.5	8.2
O=C(Nc1ccc(Cl)cc1Cl)Nn1cnnc1	6.5	-0.1	-0.1	-10.8	4.0	/
COc1ccc(S(=O)(=O)Nc2ccc3c(c2)C(=O)N([C@H](C)CO)C[C@@H](C)[C@H](CN(C)S(=O)(=O)c2ccc(Cl)cc2)OCCCC[C@H](C)O3)cc1	-0.2	-14.7	22.7*	/	-2.7	4.6
COCCn1nnnc1C(c1ccccc1OC)N1CCN(C(=O)c2ccco2)CC1 (configuration not stated)	1.4	-1.3	2.1*	1.0	-5.1	-3.1
COc1cc(/C=N/N2CCOCC2)ccc1OC(=O)c1ccco1	15.8	/	42.9*	1.1	/	-12.2
Cc1c(/C=N/O)c2ccccn2c1C(=O)c1ccc(F)cc1	-27.5*	-1.0	0.0	-0.8	-7.6	-16.7
CCOc1ccccc1OCC(=O)Nc1nc2ccccc2[nH]1	-9.6	/	0.0	1.0	/	/
CCOCCCNCc1cn(-c2ccc(F)cc2F)nc1-c1ccccc1C	/	-6.0	43.1*	-4.6	-0.9	-1.7
CS(=O)(=O)c1ccc(Cl)c(NC(=O)COC(=O)CNC(=O)c2ccccc2)c1	5.3	/	43.7*	-4.9	/	15.4
CCCC#Cc1cnc2c(c1)C(=O)N([C@@H](C)CO)C[C@H](C)[C@@H](CN(C)C(=O)c1ccc(F)cc1)O2	1.2	45.5	-0.3	/	2.5	7.4
O=C(Cc1cccc2ccccc12)NCCOc1ccccc1F	-38.9*	9.6	0.0	-2.3	1.2	-1.5
COC(=O)c1cc(S(=O)(=O)NCC2CCN(C(=O)C(=O)c3cc4ccccc4o3)CC2)cs1	-18.8*	/	0.2	/	/	/
CCN(CC)S(=O)(=O)c1cccc(-c2nnc(SCC(=O)N3CCC(C(=O)O)CC3)n2N)c1	7.3	/	0.1	1.4	/	9.5
N#Cc1ccc(/C=C/C(=O)c2ccccc2)cc1	1.4	/	-0.3	0.1	/	/
COc1ccc(S(=O)(=O)Nc2ccc3c(c2)C(=O)N([C@H](C)CO)C[C@@H](C)[C@@H](CN(C)C(=O)Nc2ccc(C(F)(F)F)cc2)O3)cc1	-0.8	3.5	-0.4	/	-0.1	0.4
C=CCn1c(SCC(=O)c2ccc(O)c(O)c2)nnc1-c1cccc(C)c1	-26.9*	1.1	-0.2	7.7	9.4	-5.4
Cc1noc(C)c1S(=O)(=O)N(C)C[C@@H]1OCCCC[C@@H](C)Oc2ccc(NC(=O)c3ccccc3)cc2C(=O)N([C@@H](C)CO)C[C@H]1C	-2.1	1.0	-0.3	/	-0.8	-11.2
COc1ccccc1CNC(=O)C[C@@H]1CC[C@@H]2[C@H](COC[C@H](O)CN2C(=O)Nc2ccc(C(F)(F)F)cc2)O1	-55.0	37.2	-0.1	/	-4.1	7.9
CO[C@H]1CN(C)C(=O)c2ccc(NS(=O)(=O)c3ccccc3)cc2OC[C@@H](C)N(Cc2nccs2)C[C@H]1C	-2.0	1.2	0.4	/	1.0	2.2
SMILES	rRNA inh HTS	Cneo AK release	FGF22 binding	Vif inh	PglD inh	PGC1a acetyl inh
Cc1ccccc1S(=O)(=O)N1C[C@H](O)COC[C@H]2O[C@@H](CC(=O)N3CCOCC3)CC[C@@H]21	-1.9	-1.1	0.1	/	0.7	-1.4
CC(CCC(=O)O)C1CCC2C3CCC4C[C@H](O)CCC4(C)C3CC(=O)C12C (some centres not stated)	-3.7	2.0	-0.2	52.6*	-3.2	1.3
O=C(NCC1CCCN(Cc2ccccc2F)C1)c1cccc(C(F)(F)F)c1 (configuration not stated)	/	/	42.9*	-2.1	/	/
O=C(N=c1ccn(-c2nc3ccccc3nc2NS(=O)(=O)c2ccc(Cl)cc2)cc1)c1cccs1	20.9	/	0.4	82.5*	/	3.2
C[C@@H]1CN([C@H](C)CO)S(=O)(=O)c2ccc(C#CC3CC3)cc2O[C@H]1CN(C)CC1CCOCC1	-7.1	85.2*	-0.7	/	0.9	-16.2
O=C(c1ccc(F)cc1F)N1CCCC(c2nc(-c3ccc(F)cc3)no2)C1 (configuration not stated)	-21.5*	0.6	0.1	-23.0	4.7	/
CCOC(=O)c1cc2sccc2n1CCCN1C(=O)c2ccccc2C1=O	-28.1*	-4.4	0.3	-2.4	-1.5	-27.8
O=C(NC1Cc2ccccc2C1)[C@H]1[C@H](CO)[C@H]2Cn3c(cccc3=O)[C@H]2N1C(=O)C1CCC1	1.5	-3.1	0.1	/	0.4	-2.6
CCCCCC1(C(=O)OCC)CC(CSC(=N)N)OC1=O (configuration not stated)	/	/	43.5*	-3.7	/	/
Fc1cccc(-c2ccc(C3[C@H]4CNC[C@@H]3N4Cc3ccccc3F)cc2)c1 (some centres not stated)	-59.2	/	/	/	/	/
CN1CCN(C(=O)c2cnn(-c3ccccc3)c2NC(=O)c2ccc(Br)cc2)CC1	/	-2.3	-0.1	22.7	-2.6	/
CCC(=O)N(C)C[C@H]1Oc2ncc(-c3ccc(F)cc3)cc2C(=O)N([C@@H](C)CO)C[C@@H]1C	2.9	-0.3	0.2	/	-8.9	9.6
CCn1c(C)nc2cc(C(=O)N/N=C/c3ccc(OC)c(O)c3)ccc21	-23.1*	/	0.1	-5.4	/	/
O=C(CSc1cccc[n+]1[O-])C12CC3CC(CC(C3)C1)C2	-27.2*	/	0.2	5.0	/	5.4
O=C(C[C@H]1C=C[C@@H](NS(=O)(=O)c2ccc(F)cc2)[C@H](CO)O1)NCCN1CCCCC1	0.9	-0.3	0.1	/	-1.3	-1.5
CCC1Nc2ncnc(N3CCc4ccccc4C3)c2N(Cc2ccc(Cl)cc2)C1=O (configuration not stated)	-17.4*	0.7	-0.1	-2.6	2.9	13.4
CCN(CC)CCn1c(SCC(=O)Nc2cccc(OC)c2)nc2c(sc3ccccc32)c1=O	-20.6*	/	-0.2	6.8	/	-5.4
O=C(/C=C\c1ccccc1)Nc1ccc(NC(=O)c2ccco2)cc1	1.5	2.1	1.5*	-6.6	5.2	1.4
CC1(c2cccc(Br)c2)NC(=O)N(CC(=O)Nc2ccc3c(c2)OCO3)C1=O (configuration not stated)	-22.0*	11.3	0.4	14.2	-10.2	7.9
O=C(NCc1ccccn1)[C@@H]1[C@@H](CO)[C@@H]2Cn3c(cccc3=O)[C@@H]2N1CCc1ccccc1	0.3	33.3	-0.2	/	-1.3	/
COc1ccc(NC(=O)N(C)C[C@H]2OCCCC[C@H](C)Oc3ccc(N(C)C)cc3C(=O)N([C@H](C)CO)C[C@@H]2C)cc1	-1.2	0.6	-0.7	/	-1.1	23.6
